Data reported in ChEMBL document CHEMBL1129954, “From peptide to non-peptide. 3. Atropisomeric GPIIbIIIa antagonists containing the 3,4-dihydro-1H-1,4-benzodiazepine-2,5-dione nucleus” (J Med Chem, 1997).

molecular target: T1, Integrin alpha-IIb/beta-3 (Homo sapiens, UniProt P05106+P08514); assay: Binding affinity for soluble GPIIb/IIIa captured on fibrinogen coated microtiter plate; type: protein-complex assay
Procedure, shortened: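 Solid-phase ELISA measuring binding of soluble GPIIbIIIa to fibrinogen coated on a microtiter plate. Values are the average of at least 3 determinations.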

T1 sequence (P05106 27-788 limits assumed): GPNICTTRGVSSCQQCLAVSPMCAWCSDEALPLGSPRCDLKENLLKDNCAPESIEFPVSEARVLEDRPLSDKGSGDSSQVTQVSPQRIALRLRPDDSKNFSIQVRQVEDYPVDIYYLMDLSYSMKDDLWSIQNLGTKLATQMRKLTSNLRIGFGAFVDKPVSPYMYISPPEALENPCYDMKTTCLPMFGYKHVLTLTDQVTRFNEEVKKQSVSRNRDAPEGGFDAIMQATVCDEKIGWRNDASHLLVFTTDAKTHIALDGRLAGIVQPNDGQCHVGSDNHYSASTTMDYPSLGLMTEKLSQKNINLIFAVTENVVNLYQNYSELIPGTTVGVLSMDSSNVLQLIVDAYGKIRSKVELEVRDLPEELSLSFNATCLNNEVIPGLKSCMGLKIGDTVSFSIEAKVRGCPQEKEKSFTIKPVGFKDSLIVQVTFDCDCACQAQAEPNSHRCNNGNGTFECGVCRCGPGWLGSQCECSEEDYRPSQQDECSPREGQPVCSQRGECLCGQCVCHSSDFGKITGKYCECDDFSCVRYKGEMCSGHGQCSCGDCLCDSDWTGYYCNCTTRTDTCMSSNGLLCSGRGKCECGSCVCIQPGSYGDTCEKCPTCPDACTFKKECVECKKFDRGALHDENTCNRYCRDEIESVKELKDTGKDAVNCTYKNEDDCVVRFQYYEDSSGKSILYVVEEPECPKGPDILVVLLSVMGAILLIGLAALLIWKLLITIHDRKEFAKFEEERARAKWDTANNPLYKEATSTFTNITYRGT
T1 sequence (P08514 32-887 limits assumed): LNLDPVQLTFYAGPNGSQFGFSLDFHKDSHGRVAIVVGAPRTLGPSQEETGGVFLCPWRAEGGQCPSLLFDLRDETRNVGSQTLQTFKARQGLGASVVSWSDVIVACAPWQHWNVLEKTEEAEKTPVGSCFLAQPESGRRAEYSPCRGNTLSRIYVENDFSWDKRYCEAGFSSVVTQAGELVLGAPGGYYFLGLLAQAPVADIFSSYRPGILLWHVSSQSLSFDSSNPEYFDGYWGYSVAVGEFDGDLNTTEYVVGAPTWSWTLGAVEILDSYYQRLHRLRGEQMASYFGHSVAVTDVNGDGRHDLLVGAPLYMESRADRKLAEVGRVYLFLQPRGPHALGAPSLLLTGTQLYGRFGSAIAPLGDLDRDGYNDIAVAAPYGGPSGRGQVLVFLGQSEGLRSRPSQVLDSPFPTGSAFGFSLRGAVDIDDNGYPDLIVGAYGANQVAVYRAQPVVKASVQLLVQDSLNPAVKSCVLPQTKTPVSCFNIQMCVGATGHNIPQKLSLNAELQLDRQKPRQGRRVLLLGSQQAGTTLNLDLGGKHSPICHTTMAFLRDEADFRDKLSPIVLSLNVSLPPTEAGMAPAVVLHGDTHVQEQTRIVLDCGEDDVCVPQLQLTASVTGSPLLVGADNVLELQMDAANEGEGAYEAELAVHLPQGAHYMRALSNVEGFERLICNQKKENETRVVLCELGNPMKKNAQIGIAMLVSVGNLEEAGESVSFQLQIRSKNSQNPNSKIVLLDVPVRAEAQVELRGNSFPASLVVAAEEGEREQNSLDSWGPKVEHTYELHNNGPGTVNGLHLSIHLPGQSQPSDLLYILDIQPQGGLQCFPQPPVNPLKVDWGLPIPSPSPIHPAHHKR
T1 sequence (P08514 891-1039 limits assumed): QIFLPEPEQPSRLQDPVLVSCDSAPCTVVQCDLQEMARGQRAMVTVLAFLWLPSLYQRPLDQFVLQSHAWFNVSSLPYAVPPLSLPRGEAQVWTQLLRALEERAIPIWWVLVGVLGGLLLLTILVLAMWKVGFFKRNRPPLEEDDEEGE

| IC50 | Compound |
| --- | --- |
| 11 nM | CN1C(=O)CN(CCC(=O)O)C(=O)c2cc(C#Cc3ccc(C(=N)N)cc3)ccc21 |
| 60 nM | C[C@H](CC(=O)O)N1CC(=O)N(C)c2ccc(C#Cc3ccc(C(=N)N)cc3)cc2C1=O |
| 18 nM | C[C@H](CC(=O)O)N1CC(=O)N(C(C)(C)C)c2c(Cl)cc(C#Cc3ccc(C(=N)N)cc3)cc2C1=O (stereo in doubt; 11) |

Further lines, the molecule ahead of its results:

| Compound | IC50 |
| --- | --- |
| C[C@@H](CC(=O)O)N1CC(=O)N(C)c2c(Cl)cc(C#Cc3ccc(C(=N)N)cc3)cc2C1=O | 7 nM |
| C[C@@H](CC(=O)O)N1CC(=O)N(C)c2ccc(C#Cc3ccc(C(=N)N)cc3)cc2C1=O | 5 nM |
| C[C@@H](CC(=O)O)N1CC(=O)N(C(C)(C)C)c2c(Cl)cc(C#Cc3ccc(C(=N)N)cc3)cc2C1=O (stereo in doubt; 9) | 2 nM |
| C[C@@H](CC(=O)O)N1CC(=O)N(C(C)(C)C)c2c(Cl)cc(C#Cc3ccc(C(=N)N)cc3)cc2C1=O (stereo in doubt; 10) | 140 nM |
| C[C@H](CC(=O)O)N1CC(=O)N(C(C)(C)C)c2c(Cl)cc(C#Cc3ccc(C(=N)N)cc3)cc2C1=O (stereo in doubt; 12) | 65 nM |

molecular target: T1, Integrin alpha-IIb/beta-3; assay: Binding affinity for soluble GPIIb/IIIa captured on fibrinogen coated microtiter plate; 1:3 mixture enriched in the slower eluting diastereoisomer; type: protein-complex assay
Procedure, shortened: (§1)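 Solid-phase ELISA measuring binding of soluble GPIIbIIIa to plate-coated fibrinogen. Tested as a diastereoisomer-enriched mixture, single determination (n = 1).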

| IC50 | Compound |
| --- | --- |
| 12 nM | C[C@@H](CC(=O)O)N1CC(=O)N(C(C)(C)C)c2ccc(C#Cc3ccc(C(=N)N)cc3)cc2C1=O |

molecular target: T1, Integrin alpha-IIb/beta-3; assay: Binding affinity for soluble GPIIb/IIIa captured on fibrinogen coated microtiter plate; 3:1 mixture enriched in the faster eluting diastereoisomer; type: protein-complex assay; procedure, shortened: as §1

| IC50 | Compound |
| --- | --- |
| 3 nM | C[C@@H](CC(=O)O)N1CC(=O)N(C(C)(C)C)c2ccc(C#Cc3ccc(C(=N)N)cc3)cc2C1=O |
